Data published in the M2OR odorant receptor database.

Key:
Conditions in all cases: stereoisomer not certain
UniProt Q8VGJ5 = target: T1, UniProt Q8VGJ5
T1 sequence (whole entry): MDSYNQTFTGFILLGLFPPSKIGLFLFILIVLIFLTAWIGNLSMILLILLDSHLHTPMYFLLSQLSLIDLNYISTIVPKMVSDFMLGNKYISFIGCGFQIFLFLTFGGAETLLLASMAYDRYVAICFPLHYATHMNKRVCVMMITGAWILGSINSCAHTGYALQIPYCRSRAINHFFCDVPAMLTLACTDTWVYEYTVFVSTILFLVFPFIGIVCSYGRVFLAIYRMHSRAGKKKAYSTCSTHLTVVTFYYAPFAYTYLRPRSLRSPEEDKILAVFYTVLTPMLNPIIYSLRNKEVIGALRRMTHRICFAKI
Method in brief: (§1)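 Transient luciferase assays in mammalian cell lines were common, though methods varied by source. The values come from published papers and their supplementary material, with extra details from the original authors when needed. Responsive refers to a measured signal the original authors judged statistically different from baseline, and non-responsive (inactive) to the remainder.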

UniProt Q8VGL0 = target: T2, UniProt Q8VGL0
T2 sequence (whole entry): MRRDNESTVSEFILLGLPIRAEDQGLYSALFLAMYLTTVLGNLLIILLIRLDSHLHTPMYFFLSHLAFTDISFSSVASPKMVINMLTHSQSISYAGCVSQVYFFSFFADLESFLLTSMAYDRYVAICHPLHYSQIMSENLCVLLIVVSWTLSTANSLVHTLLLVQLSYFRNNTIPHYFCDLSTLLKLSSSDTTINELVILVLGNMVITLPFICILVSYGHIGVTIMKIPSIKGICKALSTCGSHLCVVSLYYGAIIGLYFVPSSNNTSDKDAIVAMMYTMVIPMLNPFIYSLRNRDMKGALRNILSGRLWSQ
Method in brief: as §1

UniProt Q8VGL7 = target: T3, UniProt Q8VGL7
T3 sequence (whole entry): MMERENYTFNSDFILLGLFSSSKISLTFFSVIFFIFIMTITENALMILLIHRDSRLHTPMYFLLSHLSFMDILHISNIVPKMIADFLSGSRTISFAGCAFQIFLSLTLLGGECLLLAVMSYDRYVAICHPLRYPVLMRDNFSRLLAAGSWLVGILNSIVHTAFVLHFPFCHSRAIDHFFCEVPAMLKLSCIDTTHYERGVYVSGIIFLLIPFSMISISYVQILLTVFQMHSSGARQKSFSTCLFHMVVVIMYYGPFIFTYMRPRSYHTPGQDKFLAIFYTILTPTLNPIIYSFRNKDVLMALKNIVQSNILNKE
Method in brief: as §1

UniProt Q8VGM2 = target: T4, UniProt Q8VGM2
T4 sequence (whole entry): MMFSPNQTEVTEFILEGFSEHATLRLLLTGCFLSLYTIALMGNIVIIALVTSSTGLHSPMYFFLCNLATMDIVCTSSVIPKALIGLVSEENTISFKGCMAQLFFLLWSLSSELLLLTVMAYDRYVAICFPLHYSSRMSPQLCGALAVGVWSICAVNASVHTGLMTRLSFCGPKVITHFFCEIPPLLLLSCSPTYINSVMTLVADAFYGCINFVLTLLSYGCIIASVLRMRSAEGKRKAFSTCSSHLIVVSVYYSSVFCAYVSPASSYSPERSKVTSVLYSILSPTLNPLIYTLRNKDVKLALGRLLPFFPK
Method in brief: as §1

UniProt Q8VGP6 = target: T5, UniProt Q8VGP6
T5 sequence (whole entry): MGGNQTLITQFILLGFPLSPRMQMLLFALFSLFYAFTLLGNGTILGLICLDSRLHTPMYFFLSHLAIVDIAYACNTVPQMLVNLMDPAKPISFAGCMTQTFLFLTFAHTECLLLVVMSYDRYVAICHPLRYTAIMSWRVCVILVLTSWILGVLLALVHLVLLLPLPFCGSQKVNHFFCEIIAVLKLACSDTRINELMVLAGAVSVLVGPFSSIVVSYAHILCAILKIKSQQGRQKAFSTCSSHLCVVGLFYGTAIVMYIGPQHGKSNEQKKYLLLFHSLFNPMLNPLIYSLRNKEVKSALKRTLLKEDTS
Method in brief: as §1

UniProt Q8VGQ3 = target: T6, UniProt Q8VGQ3
T6 sequence (whole entry): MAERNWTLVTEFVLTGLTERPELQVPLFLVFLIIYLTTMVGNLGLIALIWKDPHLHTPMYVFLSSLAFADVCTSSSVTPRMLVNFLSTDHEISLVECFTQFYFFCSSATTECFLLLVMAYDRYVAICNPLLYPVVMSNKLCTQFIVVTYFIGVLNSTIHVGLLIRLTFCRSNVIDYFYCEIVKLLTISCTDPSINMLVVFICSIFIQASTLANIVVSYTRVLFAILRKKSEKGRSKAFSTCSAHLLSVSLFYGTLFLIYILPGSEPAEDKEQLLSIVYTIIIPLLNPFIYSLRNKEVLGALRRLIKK
Method in brief: as §1

UniProt Q8VGT4 = target: T7, UniProt Q8VGT4
T7 sequence (whole entry): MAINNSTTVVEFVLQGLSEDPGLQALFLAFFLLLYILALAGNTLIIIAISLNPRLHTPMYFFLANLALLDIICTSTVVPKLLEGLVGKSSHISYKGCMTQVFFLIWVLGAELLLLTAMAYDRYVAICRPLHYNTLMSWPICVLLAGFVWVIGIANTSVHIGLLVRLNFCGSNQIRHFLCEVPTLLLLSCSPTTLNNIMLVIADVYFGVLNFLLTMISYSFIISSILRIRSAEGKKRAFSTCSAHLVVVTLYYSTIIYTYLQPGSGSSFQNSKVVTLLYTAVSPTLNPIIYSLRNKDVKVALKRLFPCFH
Method in brief: as §1

UniProt Q8VGU3 = target: T8, UniProt Q8VGU3
T8 sequence (whole entry): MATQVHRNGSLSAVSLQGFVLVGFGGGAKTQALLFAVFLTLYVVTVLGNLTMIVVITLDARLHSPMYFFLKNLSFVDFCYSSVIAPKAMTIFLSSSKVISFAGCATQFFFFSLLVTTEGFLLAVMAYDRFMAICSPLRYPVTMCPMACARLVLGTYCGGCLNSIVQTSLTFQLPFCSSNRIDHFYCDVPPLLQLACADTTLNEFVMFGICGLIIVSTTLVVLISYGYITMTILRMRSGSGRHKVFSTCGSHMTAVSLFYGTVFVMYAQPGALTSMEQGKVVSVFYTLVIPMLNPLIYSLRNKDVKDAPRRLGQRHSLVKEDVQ
Method in brief: as §1

UniProt Q8VGV1 = target: T9, UniProt Q8VGV1
T9 sequence (whole entry): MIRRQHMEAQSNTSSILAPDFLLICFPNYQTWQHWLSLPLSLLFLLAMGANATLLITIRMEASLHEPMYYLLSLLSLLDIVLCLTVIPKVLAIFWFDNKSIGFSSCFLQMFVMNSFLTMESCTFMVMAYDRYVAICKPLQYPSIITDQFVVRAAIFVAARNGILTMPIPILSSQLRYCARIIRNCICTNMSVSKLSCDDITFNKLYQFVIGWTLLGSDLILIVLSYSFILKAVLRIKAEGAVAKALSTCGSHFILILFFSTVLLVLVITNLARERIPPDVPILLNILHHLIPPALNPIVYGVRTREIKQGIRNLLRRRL
Method in brief: as §1

UniProt Q8VGV7 = target: T10, UniProt Q8VGV7
T10 sequence (whole entry): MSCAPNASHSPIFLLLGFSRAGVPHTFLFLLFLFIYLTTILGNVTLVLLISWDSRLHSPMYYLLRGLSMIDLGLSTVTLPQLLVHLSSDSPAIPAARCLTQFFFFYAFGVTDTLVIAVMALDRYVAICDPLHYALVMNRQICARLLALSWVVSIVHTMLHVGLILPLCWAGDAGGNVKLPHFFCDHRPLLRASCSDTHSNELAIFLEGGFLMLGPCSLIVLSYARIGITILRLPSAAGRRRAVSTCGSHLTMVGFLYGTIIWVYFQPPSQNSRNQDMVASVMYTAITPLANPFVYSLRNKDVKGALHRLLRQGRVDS
Method in brief: as §1

Measured: odorant receptor agonist call

C=CCOC(=O)Cc1ccccc1
active: UniProt Q8VGJ5 | UniProt Q8VGP6
inactive: all other assays above

COc1ccc(C=O)cc1
inactive: UniProt Q8VGL0 | UniProt Q8VGU3 | UniProt Q8VGV7

OCc1ccc2c(c1)OCO2
inactive: UniProt Q8VGL0 | UniProt Q8VGU3 | UniProt Q8VGV7

CCCCC(Br)C(=O)O (configuration not stated)
inactive: UniProt Q8VGL0 | UniProt Q8VGU3 | UniProt Q8VGV7

CSSC
inactive: UniProt Q8VGL0 | UniProt Q8VGU3 | UniProt Q8VGV7

Cc1ccc(OC(=O)Cc2ccccc2)cc1
inactive: UniProt Q8VGL0 | UniProt Q8VGU3 | UniProt Q8VGV7

CCC1CCC(=O)O1 (configuration not stated)
active: UniProt Q8VGJ5
not listed: UniProt Q8VGU3 | UniProt Q8VGV7
inactive: all other assays above

Oc1ccccc1Br
inactive: UniProt Q8VGL0 | UniProt Q8VGU3 | UniProt Q8VGV7

O=Cc1ccccc1
inactive: UniProt Q8VGL0 | UniProt Q8VGU3 | UniProt Q8VGV7

O=c1cc(O)c2ccccc2o1
inactive: all assays above

CC(C=O)Cc1ccc2c(c1)OCO2 (configuration not stated)
inactive: UniProt Q8VGL0 | UniProt Q8VGU3 | UniProt Q8VGV7

C=CCc1ccccc1
not listed: UniProt Q8VGU3 | UniProt Q8VGV7
inactive: all other assays above

O=CC=Cc1ccccc1
inactive: UniProt Q8VGL0 | UniProt Q8VGU3 | UniProt Q8VGV7

O=Cc1ccc2c(c1)OCO2
inactive: UniProt Q8VGL0 | UniProt Q8VGU3 | UniProt Q8VGV7

CCCCCCC(Br)C(=O)O (configuration not stated)
inactive: UniProt Q8VGL0 | UniProt Q8VGU3 | UniProt Q8VGV7

C=C(C)C1CC=C(C=O)CC1 (configuration not stated)
inactive: UniProt Q8VGL0 | UniProt Q8VGU3 | UniProt Q8VGV7
